For data set [1], the system named is M14. The data set can be described thus: Cytotoxicity against human M14 cells after 48 hrs by MTS assay. The class given is functional, cell-based. Conditions: M14, 48 h.
In data set [2] the test system is DU-145. The data set can be described thus: Cytotoxicity against human DU145 cells after 48 hrs by MTS assay. Type of data set: functional, cell-based. Conditions: DU-145, 48 h. For orientation: Tetrazolium assays rely on reduction of a dye to a coloured formazan, in cell work by metabolically active cells.
Data set [3] relates to A-375. The data set can be described thus: Cytotoxicity against human A375 cells after 48 hrs by MTS assay. The class given is functional, cell-based. The note with it: A-375, 48 h.
Data set [4] has as its system DU-145. The data set can be described thus: Cytotoxicity against human paclitaxel-resistant DU145 cells after 48 hrs by MTS assay. Type of data set: functional, cell-based. The note with it: DU-145, 48 h.
A short description of data set [5]: Cytotoxicity against human M14/LCC6R1 cells after 48 hrs by MTS assay. The note with it: M14/LCC6R1, 48 h. Type of data set: functional, cell-based.
Data set [6] relates to PC-3. The data set can be described thus: Cytotoxicity against human paclitaxel-resistant PC3 cells after 48 hrs by MTS assay. Conditions: PC-3, 48 h. The class given is functional, cell-based.
Data set [7] relates to PC-3. The data set can be described thus: Cytotoxicity against human PC3 cells after 48 hrs by MTS assay. Type of data set: functional, cell-based. Conditions: PC-3, 48 h.
Data set [8] can be described thus: Half life in mouse liver microsomes at 2 uM by LC-MS/MS analysis. The class given is ADME.
Data set [9] relates to LNCaP. The data set can be described thus: Cytotoxicity against human LNCAP cells after 48 hrs by MTS assay. The class given is functional, cell-based.
Data set [10] in a line: Lipophilicity, log P of the compound. Type of data set: physicochemical. Conditions: octanol/water.
Data set [11] is described as follows: Cytotoxicity against human WM164 cells after 48 hrs by MTS assay. The class given is functional, cell-based. The note with it: WM164, 48 h.
Data set [12] in a line: Half life in human liver microsomes at 2 uM by LC-MS/MS analysis. Type of data set: ADME. (Microsomes from liver hold many membrane-bound enzymes, among them those of drug oxidation.)
Data set [13] can be described thus: Cytotoxicity against human PPC1 cells after 48 hrs by MTS assay. Conditions: PPC-1, 48 h. The class given is functional, cell-based.
Data set [14] has as its target Tubulin (Sus scrofa) (UniProt P02554+P02550). The data set can be described thus: Inhibition of porcine tubulin polymerization measured every 1 min for 60 mins. The class given is protein assay. An outline of the steps:
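In vitro microtubule polymerization run with test agents at 5 or 10 μM. Vehicle, paclitaxel (5 μM) and colchicine (5 μM) were run as controls under the same conditions. Curves are from a representative experiment.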

Data set [15] deals with A-375. The data set can be described thus: Cell cycle arrest in human A375 cells assessed as accumulation at G2/M phase at 50 nM after 24 hrs using propidium iodide staining by flow cytometry analysis (reference value: 4 +/- 0.5%). Type of data set: functional. An outline of the steps: (§1)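 Cells treated with test agents for 24 h, then cell cycle distribution measured by flow cytometry; G2/M fraction compared with a vehicle-treated control group; N = 3.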
A general note: Flow cytometry measures light scatter and fluorescence of single cells or particles in a stream.

The subject of data set [16] is A-375. The data set can be described thus: Cell cycle arrest in human A375 cells at 10 nM after 24 hrs using propidium iodide staining by flow cytometry analysis. The class given is functional, cell-based. In outline:
as §1

The subject of data set [17] is PC-3. The data set can be described thus: Cell cycle arrest in human PC3 cells assessed as accumulation at G2/M phase at 10 nM after 24 hrs using propidium iodide staining by flow cytometry analysis. The class given is functional, cell-based. An outline of the steps:
as §1

Consider 16 compounds from ChEMBL document CHEMBL3632606, “Structural Optimization of Indole Derivatives Acting at Colchicine Binding Site as Potential Anticancer Agents” (ACS Med Chem Lett, 2015).

The source made the active and inactive calls. The calls are words filed in the database; no cut-off is given here. Where only a bound is given, the exact number is not on record here.

Tubulin (Sus scrofa), sequence (P02550 whole entry, looked up): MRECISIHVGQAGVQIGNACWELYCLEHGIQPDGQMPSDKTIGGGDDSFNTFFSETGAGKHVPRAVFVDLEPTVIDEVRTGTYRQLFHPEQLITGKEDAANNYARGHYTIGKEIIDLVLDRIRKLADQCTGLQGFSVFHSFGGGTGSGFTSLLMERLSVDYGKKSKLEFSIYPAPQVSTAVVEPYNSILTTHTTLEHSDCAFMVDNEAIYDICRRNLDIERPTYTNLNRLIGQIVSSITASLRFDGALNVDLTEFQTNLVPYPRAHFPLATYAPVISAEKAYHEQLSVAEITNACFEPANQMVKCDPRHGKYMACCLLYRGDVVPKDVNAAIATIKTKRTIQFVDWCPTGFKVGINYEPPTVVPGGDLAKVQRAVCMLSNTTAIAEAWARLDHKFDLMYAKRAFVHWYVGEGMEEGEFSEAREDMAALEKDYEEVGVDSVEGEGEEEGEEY
Tubulin (Sus scrofa), sequence (P02554 whole entry, looked up): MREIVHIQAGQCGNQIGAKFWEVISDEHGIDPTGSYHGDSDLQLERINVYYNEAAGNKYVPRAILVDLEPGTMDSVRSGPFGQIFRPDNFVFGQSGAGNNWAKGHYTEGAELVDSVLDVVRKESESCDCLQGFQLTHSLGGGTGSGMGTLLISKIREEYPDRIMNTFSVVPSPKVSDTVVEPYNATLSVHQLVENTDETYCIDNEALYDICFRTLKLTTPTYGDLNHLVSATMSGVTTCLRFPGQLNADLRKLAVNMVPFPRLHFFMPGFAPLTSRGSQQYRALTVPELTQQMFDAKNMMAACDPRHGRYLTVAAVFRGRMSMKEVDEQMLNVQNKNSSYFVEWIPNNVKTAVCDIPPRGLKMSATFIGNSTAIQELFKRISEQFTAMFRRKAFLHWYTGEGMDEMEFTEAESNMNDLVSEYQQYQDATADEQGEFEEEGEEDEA

In general, IC50 refers to the midpoint of a concentration-inhibition curve. Higher therefore signals a need for much substance. Consider `COc1cc(-c2nccc3c2NC(c2cccc4cc[nH]c24)N3)cc(OC)c1OC` (stereo not drawn), for which the IC50 in [1] is 1.06 µM; in data set [2], 2.54 µM; in data set [3], 0.984 µM; in [4] it was 3.66 µM; in [5], 0.975 µM; in data set [6] it was 0.689 µM. The compound also came in with an IC50 in data set [7] of 1.24 µM.

As usually defined, the half-life is the time in which the quantity being followed falls by half. A high value points to slow decline. One may read the logP as a log measure of how a compound divides between an organic and an aqueous phase. A lower logP goes with a more hydrophilic compound. For the compound `COc1cc(-c2nccc3ccc(-c4ccc5[nH]ccc5c4)cc23)cc(OC)c1OC`, the IC50 in data set [1] is 0.074 µM; in data set [9] it was 0.081 µM; in [2], 0.092 µM; in [3], 0.929 µM; in data set [11], 0.227 µM; in [7] it was 0.064 µM. Moreover, inhibition in data set [13] was half-maximal at 0.061 µM (IC50). Also, the results for the half-life at 2 µM in data set [8] and in data set [12] were 2.1 min and 38.9 min, respectively. Further, the log partition coefficient (logP) in [10] was 4.63.

For `COc1cc(-c2nccc3[nH]c(-c4ccc5[nH]ccc5c4)nc23)cc(OC)c1OC`, the IC50 in data set [1] is 0.053 µM; in data set [2], 0.121 µM; in [3] it was 0.022 µM; in [4], 0.164 µM; in [5], 0.116 µM; in data set [6] it was 0.034 µM. This compound also returned an IC50 in data set [7] of 0.027 µM. Also, the half-life at 2 µM in data set [8] stood at 16.1 min; in data set [12], 45.4 min.

As for `COc1cc(-c2nccc3[nH]c(-c4c[nH]c5ccccc45)nc23)cc(OC)c1OC`, the half-maximal inhibitory concentration (IC50) in data set [1] was 0.026 µM; in [2], 0.222 µM; in data set [3], 0.016 µM; in [4], 0.074 µM; in data set [5] it was 0.088 µM; in [6] it was 0.007 µM. In [7], this compound showed an IC50 of 0.027 µM.

On to `c1cc2ccc(-c3ccc4[nH]ccc4c3)cc2c(-c2ccc3[nH]ccc3c2)n1`, for which the IC50 in data set [1] was 0.111 µM; in data set [9] it was 0.098 µM; in data set [2], 0.113 µM; in [3] it was 0.093 µM; in data set [11], 0.147 µM; in [7], 0.072 µM. The compound also registered a 50% inhibitory concentration (IC50) in [13] of 0.048 µM.

Regarding `COc1cc(-c2ccc3ccnc(-c4cc(OC)c(OC)c(OC)c4)c3c2)cc(OC)c1OC`, the half-maximal inhibitory concentration (IC50) in data set [1] came to 9.74 µM; in [3], 10.7 µM; in [11] it was 6.67 µM.

`Fc1ccc(-c2ccc3ccnc(-c4ccc(F)cc4)c3c2)cc1`: the IC50 in data set [1], in [9], in data set [2], in data set [3], in [11] and in data set [7] was > 30 µM each time. Moreover, the IC50 in [13] is > 30 µM.

As for `COc1cc(-c2nccc3[nH]c(-c4cccc5ccn(S(=O)(=O)c6ccccc6)c45)nc23)cc(OC)c1OC`, the IC50 in data set [1] was 0.471 µM; in data set [2], 1.03 µM; in [3] it was 0.551 µM; in data set [4], > 30 µM; in [5] it was 0.545 µM; in data set [6], 0.525 µM. In data set [7], this compound gave an IC50 of 0.623 µM.

With `COc1cc(-c2nccc3[nH]c(-c4cccc5[nH]ccc45)nc23)cc(OC)c1OC`, the IC50 was found to be 0.014 µM in data set [1]; 0.014 µM in [2]; 0.003 µM in data set [3]; 0.017 µM in [4]; 0.025 µM in [5]; 0.012 µM in data set [6]. The same compound displayed an IC50 in [7] of 0.007 µM. For the same compound, the inhibition entry in data set [14] was “Dose-dependent effect”. The values for the half-life at 2 µM in [8] and in [12] were 10.5 min and 33.1 min, respectively. Moreover, in [15], the Activity was 42%. Further, the result in data set [16] was inactive. Moreover, the outcome in data set [17] was Active.

Take `COc1cc(-c2nccc3[nH]c(-c4ccc5cc[nH]c5c4)nc23)cc(OC)c1OC`: the IC50 in data set [1] was determined as 0.016 µM; in [2] it was 0.012 µM; in data set [3], 0.003 µM; in [4], 0.012 µM; in data set [5] it was 0.053 µM; in [6], 0.013 µM. The midpoint of inhibition in data set [7], the IC50, lay at 0.008 µM. Also, the inhibition result in [14] was “Dose-dependent effect”. Moreover, the half-life at 2 µM turned out to be 27.7 min in data set [8] and 56.3 min in [12]. In [15], the Activity is given as 65.9%. Further, in data set [16], the result was inactive. Moreover, in data set [17], the outcome was Active.

With `COc1cc(C(=O)c2cccc(-c3cc4ccccc4[nH]3)c2)cc(OC)c1OC`, the logP in data set [10] turned out to be 4.14. The compound also showed a half-life at 2 µM in data set [12] of 24 min. The compound further displayed an IC50 in [7] of 0.0282 µM.

As for `O=S(=O)(c1ccccc1)n1ccc2c(-c3nc4c(Br)nccc4[nH]3)cccc21`, the IC50 in [1], in [2], in data set [3], in [4], in data set [5] and in data set [6] was > 30 µM in each case. In addition, the IC50 in data set [7] was > 30 µM.

Take `COc1cc(-c2nccc3[nH]c(-c4cccc5cc[nH]c45)nc23)cc(OC)c1OC`: the IC50 in data set [1] was 0.028 µM; in data set [2] it was 0.177 µM; in data set [3] it was 0.024 µM; in [4] it was > 30 µM; in [5], 0.053 µM; in data set [6], 0.065 µM. The compound further returned a half-inhibitory concentration (IC50) in data set [7] of 0.043 µM.

Regarding `Fc1ccc(-c2nccc3ccc(-c4ccc5[nH]ccc5c4)cc23)cc1`, the IC50 in data set [1] is 0.049 µM; in [9] it was 0.038 µM; in data set [2], 0.047 µM; in data set [3] it was 0.066 µM; in data set [11], 0.033 µM; in [7], 0.026 µM. The compound further registered an IC50 in [13] of 0.028 µM. The half-life at 2 µM in data set [8] was 2 min; in data set [12], 30.7 min.

On to `COc1cc(-c2nccc3[nH]c(-c4cccc5c4ccn5S(=O)(=O)c4ccccc4)nc23)cc(OC)c1OC`, for which the half-inhibitory concentration (IC50) in [1] amounted to 0.67 µM; in [2] it was 0.406 µM; in data set [3] it was 0.263 µM; in [4], 0.325 µM; in data set [5], 0.73 µM; in data set [6], 0.57 µM. In data set [7], this compound yielded an IC50 of 0.956 µM.

In the case of `COc1cc(-c2nccc3[nH]c(-c4cc5ccccc5[nH]4)nc23)cc(OC)c1OC`, the IC50 in data set [1] was determined as 0.164 µM; in [2], 1.7 µM; in data set [3], 0.175 µM; in data set [4], 2.04 µM; in data set [5], 0.191 µM; in [6], 0.12 µM. The compound further registered an IC50 in [7] of 0.17 µM.
